This is an account of results in ChEMBL document CHEMBL3272071, “Chemistry and biological activities of N,N-dimethylaminoethyl acrylate, a choline acetyltransferase inhibitor” (J Med Chem, 1976).

Data set [1] in a line: Stability of the compound assessed as autohydrolysis at 5 X 10^-3 M at pH 7.4. It counts as physicochemical. Conditions: buffer, pH 7.4, 5000 µM. In short, it runs like this: (§1)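 Autohydrolysis run at 25°C for 20 min in barbital buffer (1.5 mM sodium barbital, 0.3 mM KH2PO4, 150 mM NaCl), pH adjusted to give 7.3-7.6. Compound at 5.0 mM final, no enzyme. pH change tracked against an acrylic acid titration standard curve. Mean ± SEM, three experiments.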

In data set [2] the target is Cholinesterase (Homo sapiens, UniProt P06276). Kind of data set: Stability of the compound assessed as butyrylcholine esterase (unknown origin)-mediated hydrolysis at 5 X 10^-3 M. The class given is ADME. Conditions: 5000 µM. A digest of the protocol: (§2)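 Enzymatic hydrolysis at 5 mM compound in barbital buffer at 25°C for 20 min, pH 7.3-7.6. AChE at 0.083 U/ml or BuChE at 0.017 U/ml. Ester cleavage followed as pH change calibrated against acrylic acid. Mean ± SEM of three experiments.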

The target in data set [3] is Acetylcholinesterase (Homo sapiens, UniProt P22303). Nature of the data set: Stability of the compound assessed as acetylcholinesterase (unknown origin)-mediated hydrolysis at 5 X 10^-3 M. It counts as ADME. Conditions: 5000 µM. A digest of the protocol:
as §2

The target of data set [4] is T1, Choline O-acetyltransferase (Rattus norvegicus, UniProt P32738).
T1 sequence (P32738 whole entry): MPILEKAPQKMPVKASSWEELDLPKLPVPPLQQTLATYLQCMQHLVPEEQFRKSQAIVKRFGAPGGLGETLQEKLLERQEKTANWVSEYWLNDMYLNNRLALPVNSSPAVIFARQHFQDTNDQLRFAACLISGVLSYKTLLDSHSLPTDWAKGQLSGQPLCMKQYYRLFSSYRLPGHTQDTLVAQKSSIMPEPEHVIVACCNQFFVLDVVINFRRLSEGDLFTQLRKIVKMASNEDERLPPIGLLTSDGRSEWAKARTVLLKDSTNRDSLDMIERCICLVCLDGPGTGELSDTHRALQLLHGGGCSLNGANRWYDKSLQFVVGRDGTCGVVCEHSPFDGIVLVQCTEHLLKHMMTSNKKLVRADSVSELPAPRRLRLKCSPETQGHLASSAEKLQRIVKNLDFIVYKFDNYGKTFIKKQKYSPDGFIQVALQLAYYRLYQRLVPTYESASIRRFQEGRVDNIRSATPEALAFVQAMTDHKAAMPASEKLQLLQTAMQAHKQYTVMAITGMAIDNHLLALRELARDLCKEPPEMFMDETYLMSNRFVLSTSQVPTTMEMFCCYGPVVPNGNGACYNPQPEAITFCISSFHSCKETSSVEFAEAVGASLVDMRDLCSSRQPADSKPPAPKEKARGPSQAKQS
Kind of data set: Inhibition of Holtzman rat brain choline acetyltransferase using [1-14C-acetyl]-CoA as substrate at 1 mM incubated 20 mins prior to substrate addition measured after 30 mins by liquid scintillation counting analysis. Conditions: read-out: I50.

Data set [5] has as its target T1, Choline O-acetyltransferase. Nature of the data set: Inhibition of Holtzman rat brain choline acetyltransferase using [1-14C-acetyl]-CoA as substrate incubated 20 mins prior to substrate addition measured after 30 mins by liquid scintillation counting analysis. Conditions: read-out: I50. A digest of the protocol: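 ChAc extracted from Holtzman rat brain acetone powder in ice-cold pH 7.0 phosphate medium (NaCl, EDTA, cysteine, BSA), 9000 g supernatant. Extract preincubated with inhibitor 20 min at 37°C in pH 7.0 phosphate buffer with 150 mM NaCl, 0.05 mM neostigmine, 50 mM choline. Then [1-14C-acetyl]-CoA at 0.065 mM final, 30 min at 37°C. Acetylated product by sequential anion/cation exchange and scintillation counting.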

Data set [6] in a line: Stability in D2O by NMR spectroscopy. The class given is physicochemical. A digest of the protocol: (§3)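 NMR spectra taken in D2O every 3 min for 1 hr. pH stayed at 9.0 (±0.5) throughout.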
The subject of data set [7] is Lithobates pipiens. Kind of data set: Inhibition of choline acetyltransferase in frog sciatic nerve-gastrocnemius muscle assessed as blockade of electrically stimulated muscle contraction after 3 hrs. It counts as tissue-based. A digest of the protocol:
(§4)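 Rana pipiens sciatic nerve-gastrocnemius (20-25 g frogs) in frog Ringer, 25°C, 95% O2/5% CO2. Nerve stimulated at 7 V, 0.5 ms, 250 Hz for 0.1 s every 10 s. Isometric contractions recorded, with washout after 10^-3 M exposure. ED50 with 95% confidence limits by Litchfield-Wilcoxon, N=16.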

Data set [8] deals with T2, Choline O-acetyltransferase (Rattus norvegicus) (UniProt P32738).
T2 sequence (whole entry): T1 sequence (P32738 whole entry)
Kind of data set: Uncompetitive inhibition of Holtzman rat brain choline acetyltransferase using acetyl-CoA as substrate at 0.2 mM incubated 20 mins prior to substrate addition measured after 30 mins by LB plot using liquid scintillation counting analysis.

Data set [9] deals with T2, Choline O-acetyltransferase (Rattus norvegicus). Nature of the data set: Inhibition of Holtzman rat brain choline acetyltransferase using [1-14C-acetyl]-CoA as substrate at 1 mM incubated in un-buffered water for 24 hrs by liquid scintillation counting analysis. In short, it runs like this: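 Hydration product made by keeping compound in unbuffered water for 24 hr, then run at 1.0 mM in the standard rat brain ChAc radioassay: 20 min preincubation at 37°C, 0.065 mM [1-14C-acetyl]-CoA, 30 min, ion-exchange then scintillation counting.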

Data set [10] is described as follows: Stability in D2O assessed every 4 mins for 1 hr by NMR spectroscopy. The class given is physicochemical.
Data set [11] is described as follows: Stability in aqueous medium by NMR spectroscopy. The class given is physicochemical. Conditions: buffer. A digest of the protocol: as §3
Data set [12] can be described thus: Stability in chloroform-d by NMR spectroscopy. The class given is physicochemical.
Data set [13] has as its target T2, Choline O-acetyltransferase (Rattus norvegicus). Nature of the data set: Uncompetitive inhibition of Holtzman rat brain choline acetyltransferase using choline as substrate at 1 mM incubated 20 mins prior to substrate addition measured after 30 mins by LB plot using liquid scintillation counting analysis.
The target is the same in data set [14]. Nature of the data set: Inhibition of Holtzman rat brain choline acetyltransferase using [1-14C-acetyl]-CoA as substrate at 1 mM treated with buffered solution at pH 7.4 for 3 to 60 mins prior to enzyme addition followed by 20 mins incubation prior to substrate addition […] by liquid scintillation counting analysis.
Data set [15] shares this target. Nature of the data set: Reversible inhibition of Holtzman rat brain choline acetyltransferase using [1-14C-acetyl]-CoA as substrate at 5 X 10^-4 M incubated 20 mins prior to substrate addition measured after 30 mins by liquid scintillation counting analysis. In short, it runs like this:
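Reversibility test at 5 × 10^-4 M inhibitor with enzyme varied from 10 to 30 mg acetone powder per ml. Rat brain extract preincubated 20 min at 37°C, then [14C]acetyl-CoA radioassay for 30 min with scintillation counting. Mean of three experiments ± SEM.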

The nature of data set [16]: Stability in Me2SO-d6 by NMR spectroscopy. It counts as physicochemical.
Data set [17] has as its system Lithobates pipiens. Nature of the data set: Inhibition of choline acetyltransferase in frog sciatic nerve-gastrocnemius muscle assessed as blockade of electrically stimulated muscle contraction at 10^-3 M incubated for 3 hrs followed by compound washout. It counts as tissue-based. In short, it runs like this: as §4
Data set [18] in a line: Dissociation constant, pKa of the compound. It counts as physicochemical.
A short description of data set [19]: Half life of the compound auto-hydrolysis at 5 X 10^-3 M at pH 7.4. The class given is physicochemical. Conditions: buffer. A digest of the protocol: as §1
The species named for data set [20] is Cavia porcellus. Nature of the data set: Inhibition of choline acetyltransferase in guinea pig ileum assessed as blockade of electrically stimulated muscle contraction after 3 hrs. It counts as tissue-based. In short, it runs like this:
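Guinea pig ileum on coaxial electrode in Tyrode solution, 37°C, 95% O2/5% CO2. Transmural stimulation: monophasic square pulses, 40 V supramaximal, 10 Hz, 0.5 ms, 1 s every 10 s. Contraction blockade gave ED50 with 95% confidence limits by Litchfield-Wilcoxon, N=20.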

One may read the pKa as the pH at which an ionisable group is half protonated. Read a high pKa as a weaker acid or stronger base. One may read the half-life as the time in which the quantity being followed falls by half.

Calls of active or inactive are those of the source. The rule behind the calls is not given here.

Sequence of Cholinesterase (P06276 whole entry): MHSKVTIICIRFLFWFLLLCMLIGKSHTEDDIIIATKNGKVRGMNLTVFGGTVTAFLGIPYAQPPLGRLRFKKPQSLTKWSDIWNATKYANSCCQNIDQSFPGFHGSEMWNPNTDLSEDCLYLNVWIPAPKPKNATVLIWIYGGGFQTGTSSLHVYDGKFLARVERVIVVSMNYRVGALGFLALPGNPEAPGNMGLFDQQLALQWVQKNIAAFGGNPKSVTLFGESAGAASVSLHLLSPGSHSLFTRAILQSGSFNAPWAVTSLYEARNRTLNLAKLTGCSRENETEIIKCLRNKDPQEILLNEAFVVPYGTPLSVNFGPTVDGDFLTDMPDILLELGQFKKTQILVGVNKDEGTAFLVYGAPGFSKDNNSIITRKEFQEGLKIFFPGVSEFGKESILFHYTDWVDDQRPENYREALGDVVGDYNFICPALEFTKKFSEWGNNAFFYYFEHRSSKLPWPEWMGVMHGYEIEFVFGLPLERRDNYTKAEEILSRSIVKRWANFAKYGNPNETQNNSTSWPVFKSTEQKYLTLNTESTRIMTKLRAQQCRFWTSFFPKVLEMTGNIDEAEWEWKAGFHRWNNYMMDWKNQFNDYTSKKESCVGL
Sequence of Acetylcholinesterase (P22303 whole entry): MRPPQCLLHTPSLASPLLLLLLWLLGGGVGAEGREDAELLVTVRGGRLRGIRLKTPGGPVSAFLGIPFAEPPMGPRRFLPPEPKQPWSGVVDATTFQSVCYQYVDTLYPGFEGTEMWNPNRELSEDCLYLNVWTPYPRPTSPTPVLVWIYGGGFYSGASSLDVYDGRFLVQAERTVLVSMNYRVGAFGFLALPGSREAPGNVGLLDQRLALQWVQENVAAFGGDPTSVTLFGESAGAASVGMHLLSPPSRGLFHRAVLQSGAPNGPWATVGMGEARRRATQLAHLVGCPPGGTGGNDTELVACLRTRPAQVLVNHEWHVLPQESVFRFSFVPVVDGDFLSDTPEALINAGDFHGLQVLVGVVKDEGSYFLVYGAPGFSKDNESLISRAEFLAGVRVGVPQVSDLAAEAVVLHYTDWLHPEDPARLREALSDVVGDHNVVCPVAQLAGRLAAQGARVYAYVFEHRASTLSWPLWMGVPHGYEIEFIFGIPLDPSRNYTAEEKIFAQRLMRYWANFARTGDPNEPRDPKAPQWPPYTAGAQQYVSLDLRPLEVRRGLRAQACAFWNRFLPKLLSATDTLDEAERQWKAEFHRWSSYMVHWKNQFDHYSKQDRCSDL

On to `CC(=O)OCC[N+](C)(C)C` [ACETYLCHOLINE], for which the results for the Drug degradation in data set [1], in [2] and in [3] were 1.75 ×10⁻⁸ mol/min, 6.57 ×10⁻⁸ mol/min and 1.46 ×10⁻⁸ mol/min, respectively.

In the case of `C=CC(=O)O` [ACRYLIC ACID], in data set [4], the IC50 is less than 200 µM.

For the molecule `C=CC(=O)OCCN(C)C`, the Drug degradation stood at 1.75 ×10⁻⁸ mol/min in data set [1], 0.06 ×10⁻⁸ mol/min in [2] and 0.07 ×10⁻⁸ mol/min in data set [3]. For the same molecule, in [5], the IC50 came out at 502 µM. In addition, the Stability entry in data set [6] is “Stable”; in data set [10] it was “Stable”; in data set [11], “Unstable”; in data set [12], “Stable”; in data set [16], “Stable”. The ED50 in [7] is 5.05 ×10⁻⁴ M; in data set [20] it was 1.21 ×10⁻⁴ M. Further, the inhibition entry in data set [8], in [13], in data set [14], in data set [15] and in [17] was “Active” throughout. Further, the inhibition entry in data set [9] is “inactive”. The same molecule came in with a pKa in [18] of 8.6. The half-life at 5000 µM in data set [19] was 24 h.
